According to PMC6702078 (Biochemical pharmacology, 2019):
pIC50: −log10 of the molar value.

Tests used:
[1] = tested on: PSA expression; assay: PSA expression by Western blot in LNCaP expressing AR-V7; format: cell-based, human; settings: LNCaP stably expressing AR-V7, 10μM, 24 hrs
Summary of the method: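 Cells were lysed in 1x SDS sample buffer (1 × 10^7 cells/ml) and boiled 5 min. PSA and AR levels were assessed by SDS-PAGE and Western blot.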

[2] = tested on: castration-resistant DU-145 PC cells; assay: Cell viability; format: cell-based, human; settings: for effect on viability: DU-145, escalating concentrations, 96 hours (Fig.5E); for ED20 / ED50 / ED70 / ED90: DU-145, 96 hours, CellTiter Blue
[3] = tested on: androgen-dependent LNCaP PC cells; assay: Cell viability; format: cell-based, human; settings: for effect on viability: escalating concentrations, 96 hours (Fig.5C); for IC20 / pIC50 / IC70 / IC90: Homo sapiens, 96 h; for IC20: read-out: ED20; for pIC50: read-out: ED50; for IC70: read-out: ED70; for IC90: read-out: ED90
[4] = tested on: AR transcriptional activity; assay: AR luciferase reporter assay in LNCaP with R1881; format: cell-based, human; settings: R1881 2.5nM, 8 hrs
[5] = tested on: PARP1 enzymatic activity in PC cells; assay: PARP-1 inhibitory assay in human cell culture; format: cell-based
Summary of the method: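 Graded doses of test compound were added in complete medium for 24 or 48 h. Cells were lysed in SDS sample buffer at 1 × 10^7 cells/ml and boiled 5 min. Poly(ADP-ribose) was assessed by SDS-PAGE and Western blot with mouse anti-pADPr (1:500).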

[6] = tested on: castration-resistant PC-3 PC cells; assay: Cell viability; format: cell-based, human; settings: for effect on viability: PC-3, escalating concentrations, 96 hours (Fig.5D); for IC20 / pIC50 / IC70 / IC90: Homo sapiens, 96 h; for IC20: read-out: ED20; for pIC50: read-out: ED50; for IC70: read-out: ED70; for IC90: read-out: ED90
[7] = Human liver microsome stability; format: in vitro ADME; settings: both, liver microsomes, pH 7.4
[8] = target: hCYP2C9 (Homo sapiens, UniProt P11712); assay: Cytochrome P450 inhibition CYP2C9; format: in vitro ADME
hCYP2C9, sequence (P11712 whole entry): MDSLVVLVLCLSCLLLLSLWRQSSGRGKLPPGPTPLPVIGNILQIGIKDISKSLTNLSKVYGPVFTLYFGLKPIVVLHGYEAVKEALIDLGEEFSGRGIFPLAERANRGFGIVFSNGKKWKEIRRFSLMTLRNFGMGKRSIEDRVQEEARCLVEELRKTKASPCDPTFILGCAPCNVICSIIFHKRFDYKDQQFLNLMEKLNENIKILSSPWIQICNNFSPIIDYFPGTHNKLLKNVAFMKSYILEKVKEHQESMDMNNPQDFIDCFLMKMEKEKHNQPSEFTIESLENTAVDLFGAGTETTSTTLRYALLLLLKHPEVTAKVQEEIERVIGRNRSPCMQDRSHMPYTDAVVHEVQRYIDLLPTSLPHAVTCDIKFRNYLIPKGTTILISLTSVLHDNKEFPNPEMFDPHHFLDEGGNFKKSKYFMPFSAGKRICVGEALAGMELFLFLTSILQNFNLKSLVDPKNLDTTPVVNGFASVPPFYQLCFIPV

[9] = Kinetic aqueous solubility in PBS; format: physicochemical; settings: phosphate buffered saline, pH 7.4, aqueous buffer, kinetic from dmso stock
[10] = target: PARP-1 (Homo sapiens, UniProt P09874); assay: PARP-1 activity assay in cell free system; format: biochemical; settings: inhibitors at 10μM; pADPr Western blot and colorimetric assay (Fig.4C-D)
PARP-1, sequence (P09874 whole entry): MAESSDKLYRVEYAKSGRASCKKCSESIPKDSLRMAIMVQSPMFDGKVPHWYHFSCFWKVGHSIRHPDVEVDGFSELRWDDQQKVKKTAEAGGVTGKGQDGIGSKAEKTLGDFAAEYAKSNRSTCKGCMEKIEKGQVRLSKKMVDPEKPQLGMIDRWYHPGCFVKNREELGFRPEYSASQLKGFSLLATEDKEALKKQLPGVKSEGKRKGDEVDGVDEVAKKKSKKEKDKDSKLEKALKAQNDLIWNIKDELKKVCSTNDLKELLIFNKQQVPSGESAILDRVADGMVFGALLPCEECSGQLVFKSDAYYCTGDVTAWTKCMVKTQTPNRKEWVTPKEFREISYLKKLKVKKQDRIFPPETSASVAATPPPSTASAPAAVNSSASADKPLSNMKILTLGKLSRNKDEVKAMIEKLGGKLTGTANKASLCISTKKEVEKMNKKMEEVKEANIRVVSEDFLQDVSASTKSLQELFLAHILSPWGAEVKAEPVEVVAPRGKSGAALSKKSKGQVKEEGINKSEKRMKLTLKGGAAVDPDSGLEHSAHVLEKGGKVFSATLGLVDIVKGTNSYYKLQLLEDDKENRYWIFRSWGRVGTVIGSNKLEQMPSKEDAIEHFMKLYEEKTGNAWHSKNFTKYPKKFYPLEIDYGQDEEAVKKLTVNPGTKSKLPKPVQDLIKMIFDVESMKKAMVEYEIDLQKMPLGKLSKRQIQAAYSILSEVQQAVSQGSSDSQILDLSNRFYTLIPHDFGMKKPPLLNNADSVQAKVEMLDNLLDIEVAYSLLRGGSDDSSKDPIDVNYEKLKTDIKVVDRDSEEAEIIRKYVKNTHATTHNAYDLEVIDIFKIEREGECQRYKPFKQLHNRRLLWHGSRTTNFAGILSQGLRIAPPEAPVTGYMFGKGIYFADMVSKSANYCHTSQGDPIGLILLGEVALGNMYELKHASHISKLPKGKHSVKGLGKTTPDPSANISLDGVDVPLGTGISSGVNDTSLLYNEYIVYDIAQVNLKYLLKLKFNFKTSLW
Summary of the method: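 Commercial PARP-1 enzyme was activated by either H4 histone or endonuclease-digested plasmid DNA, with NAD and inhibitor or water, in PARP-1 reaction buffer (Tris pH 8.0, MgCl2, Triton X-100). Reactions ran 30 min at room temperature. pADPr was detected by SDS-PAGE and anti-pADPr Western blot, relative to DMSO-treated mixtures. Inhibitors were tested at 10 μM.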

[11] = target: hCYP2D6 (Homo sapiens, UniProt P10635); assay: Cytochrome P450 inhibition CYP2D6; format: in vitro ADME
hCYP2D6, sequence (P10635 whole entry): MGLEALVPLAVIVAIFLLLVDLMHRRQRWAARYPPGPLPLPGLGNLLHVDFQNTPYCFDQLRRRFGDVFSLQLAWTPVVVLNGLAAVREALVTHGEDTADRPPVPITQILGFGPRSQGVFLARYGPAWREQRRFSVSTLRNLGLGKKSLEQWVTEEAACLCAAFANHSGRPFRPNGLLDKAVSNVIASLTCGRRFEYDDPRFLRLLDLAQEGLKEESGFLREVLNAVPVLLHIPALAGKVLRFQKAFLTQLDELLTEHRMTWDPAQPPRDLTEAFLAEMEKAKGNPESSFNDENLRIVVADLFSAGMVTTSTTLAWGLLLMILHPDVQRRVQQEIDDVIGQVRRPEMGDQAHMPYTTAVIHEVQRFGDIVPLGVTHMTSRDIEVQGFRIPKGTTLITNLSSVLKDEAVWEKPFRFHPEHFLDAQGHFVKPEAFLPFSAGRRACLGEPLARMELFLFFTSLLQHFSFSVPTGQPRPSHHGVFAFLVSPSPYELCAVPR

[12] = Mouse liver microsome stability; format: in vitro ADME; settings: male, CD-1, mouse, liver microsomes, pH 7.4
[13] = Mouse plasma stability; format: in vitro ADME; settings: for half-life at 1 μM: male, C57BL/6, mouse, pH 7.4
[14] = target: hCYP3A4 (Homo sapiens, UniProt P08684); assay: Cytochrome P450 inhibition CYP3A4; format: in vitro ADME
hCYP3A4, sequence (P08684 whole entry): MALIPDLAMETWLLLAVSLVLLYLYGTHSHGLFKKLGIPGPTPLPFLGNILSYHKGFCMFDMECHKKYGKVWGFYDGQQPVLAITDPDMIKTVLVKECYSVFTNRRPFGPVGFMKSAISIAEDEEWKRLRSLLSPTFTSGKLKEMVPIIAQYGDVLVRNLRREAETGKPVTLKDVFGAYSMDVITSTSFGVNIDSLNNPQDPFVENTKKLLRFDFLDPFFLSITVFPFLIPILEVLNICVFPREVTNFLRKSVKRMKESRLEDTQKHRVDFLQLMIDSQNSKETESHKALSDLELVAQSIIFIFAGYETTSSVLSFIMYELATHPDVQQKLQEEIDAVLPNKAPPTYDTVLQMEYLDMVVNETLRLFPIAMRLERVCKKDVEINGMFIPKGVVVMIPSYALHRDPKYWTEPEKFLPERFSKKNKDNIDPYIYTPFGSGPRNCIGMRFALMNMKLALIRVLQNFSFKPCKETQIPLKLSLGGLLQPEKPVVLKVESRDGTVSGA

Compound	effect on R1881-mediated AR transcriptional activity [4]	ED20 [2]	ED50 [2]	ED70 [2]	ED90 [2]	IC20 [3]	pIC50 [3]	IC70 [3]	IC90 [3]	half-life at 1 μM [7]	microsomal CLint at 1 μM [7]	remaining at 1 h, 1 μM [7]	pIC50 [8]	solubility at 90 min [9]	IC20 [6]	pIC50 [6]	IC70 [6]	IC90 [6]	pIC50 [11]	remaining at 1 h, 1 μM [12]	other results
CNC(=O)c1ccc(N2C(=S)N(c3ccc(C#N)c(C(F)(F)F)c3)C(=O)C2(C)C)cc1F [Enzalutamide]	–	–	–	–	–	–	–	–	–	–	–	–	–	–	–	–	–	–	–	–	effect on PSA expression [1]: negligible inhibitory effect
Cl.O=C(CN1CCCCC1)OC1CCCCCCCCCCC1 [FC-7218, Cyclododecyl 2-(piperidin-1-yl)acetate hydrochloride]	only weak inhibitory effects	–	–	–	–	–	–	–	–	–	–	–	–	–	–	–	–	–	–	–	effect on viability [2]: no significant effect; effect on viability [3]: no significant effect; effect on the PARP1 enzymatic activity in PC cells [5]: insignificant effect; effect on viability [6]: no significant effect
Cl.O=C(CN1CCCCC1)NC1CCCCCCCCCCC1 [FC-7219, N-cyclododecyl-2-(piperidin-1-yl)acetamide hydrochloride]	only weak inhibitory effects	–	–	–	–	–	–	–	–	–	–	–	–	–	–	–	–	–	–	–	effect on viability [2]: no significant effect; effect on viability [3]: no significant effect; effect on the PARP1 enzymatic activity in PC cells [5]: insignificant effect; effect on viability [6]: no significant effect
C[N+]1(CC(=O)NC2CCCCCCCCCCC2)CCCCC1.[I-] [FC-7220, 1-[(Cyclododecylcarbamoyl)methyl]-1-methylpiperidin-1-ium iodide]	only weak inhibitory effects	10.0 µM	37.2 µM	82.7 µM	296.1 µM	5.1 µM	4.82	29.4 µM	84.2 µM	1.6 min	850 µL/min/mg	100%	< 5.00	191 µM	9.6 µM	4.43	83.7 µM	310 µM	5.63	101%	PARP-1 inhibitory activity in cell free system [10]: reduced anti-PARP-1 activity; half-life at 1 μM ([13]; mouse plasma): > 240 min; pIC50 [14]: 5.71
O=C(CN1CCC1)OC1CCCCCCCCCCC1 [MC-270008, Cyclododecyl 2-(azetidin-1-yl)acetate]	–	–	–	–	–	–	–	–	–	–	–	–	–	–	–	–	–	–	–	–	effect on the PARP1 enzymatic activity in PC cells [5]: insignificant effect; PARP-1 inhibitory activity in cell free system [10]: diminished capacity to inhibit PARP-1
C[N+]1(CC(=O)OC2CCCCCCCCCCC2)CCCC1.[I-] [MC-270016, 1-(2-(Cyclododecyloxy)-2-oxoethyl)-1-methylpyrrolidin-1-ium iodide]	–	13.3 µM	38.6 µM	73.9 µM	208.1 µM	0.9 µM	5.52	6.1 µM	19.4 µM	1.9 min	721 µL/min/mg	92%	< 5.00	125 µM	9.6 µM	4.65	37.4 µM	85 µM	5.07	98%	half-life at 1 μM ([13]; mouse plasma): 57.2 min; pIC50 [14]: 5.53
C[N+]1(CC(=O)OC2CCCCCCCCCCC2)CCCCCC1.[I-] [MC-270017, 1-(2-(Cyclododecyloxy)-2-oxoethyl)-1-methylazepan-1 ium iodide]	–	10.6 µM	20.9 µM	31.6 µM	61.1 µM	0.9 µM	5.64	4.1 µM	10.1 µM	1.2 min	1200 µL/min/mg	95%	< 5.00	140 µM	10.2 µM	4.76	24.2 µM	40.8 µM	5.36	87%	half-life at 1 μM ([13]; mouse plasma): 35.9 min; pIC50 [14]: 5.77
CC1(C)CC[N+](C)(CC(=O)OC2CCCCCCCCCCC2)CC1.[I-] [MC-270019, 1-(2-(Cyclododecyloxy)-2-oxoethyl)-1,4,4-trimethylpiperidin-1-ium iodide]	–	10.9 µM	24.6 µM	40.4 µM	89.1 µM	1.3 µM	5.51	5.2 µM	12.2 µM	1.2 min	1150 µL/min/mg	92%	< 5.00	95.2 µM	6.9 µM	4.84	23.1 µM	48.1 µM	5.00	84%	half-life at 1 μM ([13]; mouse plasma): 19.6 min; pIC50 [14]: 5.33
C[N+]1(CC(=O)OC2CCCCCCCCCCC2)CCSCC1.[I-] [MC-270021, 4-(2-(Cyclododecyloxy)-2-oxoethyl)-4-methylthiomorpholin-4-ium iodide]	–	–	–	–	–	4.2 µM	4.95	20.3 µM	52.1 µM	1.3 min	1070 µL/min/mg	85%	< 5.00	110 µM	4.9 µM	4.22	282 µM	3270 µM	5.03	88%	half-life at 1 μM ([13]; mouse plasma): 118 min; pIC50 [14]: 5.41
CNCc1ccc(-c2[nH]c3cc(F)cc4c3c2CCNC4=O)cc1 [Rucaparib, reference compound]	only weak inhibitory effects	0.9 µM	5.0 µM	14.8 µM	82.7 µM	–	4.57	52.6 µM	155 µM	–	–	–	–	–	1 µM	5.15	23.2 µM	157 µM	–	–	–
C[C@]1(c2nc3c(C(N)=O)cccc3[nH]2)CCCN1 [Veliparib, reference compound]	only weak inhibitory effects	6.7 µM	36.7 µM	104.0 µM	547.2 µM	10.6 µM	4.25	153 µM	768 µM	–	–	–	–	–	9.7 µM	4.15	237 µM	1630 µM	–	–	–
CCN(CC)CCOC(=O)c1ccc(N)cc1 [procaine, reference compound]	–	–	–	–	–	–	–	–	–	–	–	–	–	–	–	–	–	–	–	–	stable in PBS ([13]; PBS pH 7.4, 1 μM, 60 min, 37°C, typical value): 100%; degraded in plasma ([13]; mouse plasma, 1 μM, 60 min, 37°C, typical value): > 95%
